Eight compounds from ChEMBL document CHEMBL1146795, “Synthesis and antiangiogenic activity of exo-olefinated deoxoartemisinin derivatives” (Bioorg Med Chem Lett, 2004) can be followed below.

Experiment [1] has as its system HUVEC. In words: Antiangiogenic activity to suppress the growth factor induced tube formation byHUVEC on Matrigel was assessed at the concentration of 10 ug/mL. The experiment is classed as functional. Particulars: Homo sapiens.
Experiment [2] has as its system HUVEC. Description: Antiangiogenic activity against HUVEC cells in HUVEC(Human Umbilical Vein Endothelial Cells) proliferation assay usingMTT colorimetric method. The experiment is classed as functional, cell-based. The procedure, abridged:
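HUVEC growth measured by MTT colorimetric read-out. IC50 taken from a nonlinear regression fit with r2 > 0.9.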

Experiment [3] is described as follows: Antiangiogenic activity against chorioallantoic membrane (CAM) assay at 10 ug/egg. Format: functional, tissue-based.

≈ marks a conversion by molar mass, not a printed value.

`CCC/C(Br)=C1/O[C@@H]2OC3(C)CC[C@H]4[C@H](C)CC[C@@H]([C@H]1C)[C@@]24OO3` (single isomer, unassigned): the inhibition at 10 µg/mL with HUVEC [1] turned out to be 10%. In addition, it took 1.9 µg/mL (≈ 4.73 µM) to reach half-maximal inhibition in the experiment on HUVEC [2] (IC50). In addition, in experiment [3], the inhibition amounted to 8%.

`C/C(Br)=C1\O[C@@H]2OC3(C)CC[C@H]4[C@H](C)CC[C@@H]([C@H]1C)[C@@]24OO3` (single isomer, unassigned) registered an inhibition at 10 µg/mL with HUVEC [1] of 65%. The compound further showed an IC50 with HUVEC [2] of 4.5 µg/mL (≈ 12.1 µM). Moreover, in experiment [3], the inhibition turned out to be 50%.

In the case of `C[C@@H]1CC[C@H]2[C@@H](C)C(=Cc3ccccc3)O[C@@H]3OC4(C)CC[C@@H]1[C@]32OO4` (single isomer, unassigned), in the experiment on HUVEC [1], the inhibition at 10 µg/mL stood at 10%. The concentration for half-maximal inhibition (IC50) in the experiment on HUVEC [2] amounted to 2.3 µg/mL (≈ 6.45 µM). This compound also came in with an inhibition in experiment [3] of 5%.

In the case of `C[C@@H]1CC[C@H]2[C@@H](C)/C(=C\Br)O[C@@H]3O[C@]4(C)CC[C@@H]1[C@]32OO4`, in the experiment with HUVEC [1], the inhibition at 10 µg/mL came out at 25%. In the experiment with HUVEC [2], this compound displayed an IC50 of 4.8 µg/mL (≈ 13.4 µM). Besides, the inhibition in experiment [3] stood at 80%.

As to `C/C(Br)=C1/O[C@@H]2OC3(C)CC[C@H]4[C@H](C)CC[C@@H]([C@H]1C)[C@@]24OO3` (single isomer, unassigned), at 10 µg/mL the inhibition in the experiment on HUVEC [1] was 32%. It took 25.4 µg/mL (≈ 68 µM) to reach half-maximal inhibition in the experiment with HUVEC [2] (IC50). The compound further registered an inhibition in experiment [3] of 43%.

Compound `CC(C)=C1O[C@@H]2OC3(C)CC[C@H]4[C@H](C)CC[C@@H]([C@H]1C)[C@@]24OO3` (single isomer, unassigned) came in with an inhibition at 10 µg/mL in the experiment with HUVEC [1] of 13%. The compound also displayed an IC50 in the experiment on HUVEC [2] of 2.3 µg/mL (≈ 7.46 µM). Besides, in experiment [3], the inhibition is 29%.

The compound `CCC/C(Br)=C1\O[C@@H]2OC3(C)CC[C@H]4[C@H](C)CC[C@@H]([C@H]1C)[C@@]24OO3` (single isomer, unassigned) displayed an inhibition at 10 µg/mL with HUVEC [1] of 39%. In addition, in the experiment with HUVEC [2], inhibition was half-maximal at 1.5 µg/mL (≈ 3.74 µM) (IC50). For the same compound, the inhibition in experiment [3] was 57%.

`C[C@@H]1CC[C@H]2[C@@H](C)/C(=C\c3ccccc3)O[C@@H]3OC4(C)CC[C@@H]1[C@]32OO4` (single isomer, unassigned): the inhibition at 10 µg/mL with HUVEC [1] was 10%. In addition, it took 1.9 µg/mL (≈ 5.33 µM) to reach half-maximal inhibition in the experiment with HUVEC [2] (IC50). Moreover, in experiment [3], the inhibition is 10%.

The term inhibition denotes the relative decrease from the control value, in per cent. A higher inhibition goes with a strong effect. In general, IC50 refers to the concentration needed to halve the response being measured. Read a high IC50 as weaker potency in that assay.
